In ChEMBL document CHEMBL4342503, “Diazabicyclooctane Functionalization for Inhibition of β-Lactamases from Enterobacteria” (2020):
Activity calls are given as the source filed them. The rule behind the calls is not given here.

Assays:
[1] = Inhibition of TEM1 (unknown origin) expressed in Escherichia coli BL21 DE3 assessed as K2/Ki ratio using nitrocefin as substrate by spectrophotometry
Summary of the method: (§1)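 His-tagged enzymes expressed in E. coli BL21(DE3) (IPTG 0.5 mM, 16°C, 18 h), purified by Ni-NTA and size exclusion in 25 mM Tris-HCl pH 7.5, 300 mM NaCl. Carbamoylation k2/Ki from progress curves, reporter nitrocefin 100 μM, 20°C, 100 mM MES pH 6.4; inhibitor up to 100 μM; ≥6 curves, ≥2 independent experiments.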

Escherichia coli [2] = assay: Antibacterial activity against Escherichia coli Top10 assessed as cefamandole MIC by CLSI protocol based method (reference value: 2 ug/ml); type: functional
Summary of the method: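 Broth microdilution in cation-adjusted Mueller-Hinton broth following CLSI. Strain carries a β-lactamase gene cloned in pTRC-99k (kanamycin marker); preculture in BHI with IPTG (500 μM) and kanamycin (50 μg/ml); IPTG (500 μM) also in plates to induce enzyme. β-Lactam MIC read with or without inhibitor at fixed 15 μM (4 μg/ml for avibactam; clavulanate 4 μg/ml). Median of five biological repeats from two independent experiments.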

Escherichia coli [3] = assay: Antibacterial activity against Escherichia coli Top10 harboring TEM1 assessed as cefamandole MIC by CLSI protocol based method (reference value: 2048 ug/ml); type: functional
[4] = Inhibition of KPC-2 (unknown origin) expressed in Escherichia coli BL21 DE3 assessed as K2/Ki ratio using nitrocefin as substrate by spectrophotometry; summary of the method: as §1
Escherichia coli [5] = assay: Antibacterial activity against Escherichia coli Top10 without harboring KPC-2 assessed as aztreonam MIC by CLSI protocol based method (reference value: 0.5 ug/ml); type: functional
Escherichia coli [6] = assay: Antibacterial activity against Escherichia coli Top10 harboring KPC-2 assessed as aztreonam MIC by CLSI protocol based method (reference value: 2048 ug/ml); type: functional
Enterobacter cloacae [7] = assay: Inhibition of Enterobacter cloacae CTX-M-15 expressed in Escherichia coli BL21 DE3 assessed as K2/Ki ratio using nitrocefin as substrate by spectrophotometry; summary of the method: as §1
Escherichia coli [8] = assay: Antibacterial activity against Escherichia coli Top10 without harboring CTX-M-15 assessed as amoxicillin MIC by CLSI protocol based method (reference value: 8 ug/ml); type: functional
Escherichia coli [9] = assay: Antibacterial activity against Escherichia coli Top10 harboring CTX-M-15 assessed as amoxicillin MIC by CLSI protocol based method (reference value: 2048 ug/ml); type: functional
Enterobacter cloacae [10] = assay: Inhibition of Enterobacter cloacae AmpC expressed in Escherichia coli BL21 DE3 assessed as K2/Ki ratio using nitrocefin as substrate by spectrophotometry; summary of the method: as §1
Escherichia coli [11] = assay: Antibacterial activity against Escherichia coli Top10 without harboring AmpC assessed as cefotaxime MIC by CLSI protocol based method (reference value: 0.125 ug/ml); type: functional
Escherichia coli [12] = assay: Antibacterial activity against Escherichia coli Top10 harboring AmpC assessed as cefotaxime MIC by CLSI protocol based method (reference value: 256 ug/ml); type: functional
[13] = Inhibition of OXA-48 expressed in Escherichia coli BL21 DE3 assessed as K2/Ki ratio using CENTA as substrate by spectrophotometry
Summary of the method: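 OXA-48 expressed in E. coli BL21(DE3) (IPTG 0.5 mM, 16°C, 18 h), purified by Ni-NTA and size exclusion. Carbamoylation k2/Ki by spectrophotometric progress curves with CENTA 100 μM as reporter, 20°C, 100 mM MES pH 6.4; inhibitor up to 100 μM; ≥6 curves from ≥2 independent experiments.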

Escherichia coli [14] = assay: Antibacterial activity against Escherichia coli Top10 without harboring OXA-48 assessed as ertapenem MIC by CLSI protocol based method (reference value: < 0.03 ug/ml); type: functional
Escherichia coli [15] = assay: Antibacterial activity against Escherichia coli Top10 harboring OXA-48 assessed as ertapenem MIC by CLSI protocol based method (reference value: 8 ug/ml); type: functional
Bacteria = assay: Inhibition of bacterial KPC-2 N132G mutant expressed in Escherichia coli BL21 DE3 assessed as K2/Ki ratio using nitrocefin as substrate by spectrophotometry; summary of the method: as §1
Enterobacter cloacae [16] = assay: Inhibition of Enterobacter cloacae CTX-M-15 N132G mutant expressed in Escherichia coli BL21 DE3 assessed as K2/Ki ratio using nitrocefin as substrate by spectrophotometry; summary of the method: as §1

Row | Compound | Ratio [1] [M⁻¹ s⁻¹] | MIC (Escherichia coli [2]) [µg/mL] | MIC (Escherichia coli [3]) [µg/mL] | Ratio [4] [M⁻¹ s⁻¹] | MIC (Escherichia coli [5]) [µg/mL] | MIC (Escherichia coli [6]) [µg/mL] | Ratio (Enterobacter cloacae [7]) [M⁻¹ s⁻¹] | MIC (Escherichia coli [8]) [µg/mL] | MIC (Escherichia coli [9]) [µg/mL] | Ratio (Enterobacter cloacae [10]) [M⁻¹ s⁻¹] | MIC (Escherichia coli [11]) [µg/mL] | MIC (Escherichia coli [12]) [µg/mL] | Ratio [13] | MIC (Escherichia coli [14]) [µg/mL] | MIC (Escherichia coli [15]) [µg/mL] | Ratio (Bacteria) [M⁻¹ s⁻¹] | Ratio (Enterobacter cloacae [16]) [M⁻¹ s⁻¹]
1 | O=C1N2C[C@@H](CC[C@H]2Cn2cc(-c3cccnc3)nn2)N1OS(=O)(=O)[O-].[Na+] | 1400 | 2 | 8 | 550 | 0.25 | 32 | 1700 | 2 | 32 | 85 | 0.125 | 128 | inactive | < 0.03 | 8 | – | –
2 | NCc1cn(C[C@@H]2CC[C@@H]3CN2C(=O)N3OS(=O)(=O)O)nn1.O=C(O)C(F)(F)F | 3100 | 4 | 4 | 120 | 0.25 | 32 | 88 | 4 | 128 | 16 | 0.125 | 128 | inactive | < 0.03 | 8 | – | –
3 | O=C(NC1CCNCC1)[C@@H]1CC[C@@H]2CN1C(=O)N2OS(=O)(=O)[O-].[Na+] | 43000 | 2 | 4 | 10000 | 0.25 | 0.5 | 960 | 2 | 16 | 15000 | 0.125 | 0.25 | inactive | < 0.03 | 8 | – | –
4 | NC(=O)[C@@H]1CC[C@@H]2CN1C(=O)N2OS(=O)(=O)[O-].[Na+] [AVIBACTAM SODIUM] | 88000 | 2 | 2 | 26000 | 0.25 | 0.5 | 130000 | 2 | 2 | 18000 | 0.125 | 1 | 980 M⁻¹ s⁻¹ | < 0.03 | 0.5 | 53 | 70
5 | O=C1N2C[C@@H](CC[C@H]2Cn2ccnn2)N1OS(=O)(=O)[O-].[Na+] | 1200 | 2 | 8 | 280 | 0.25 | 512 | 280 | 8 | 64 | 210 | 0.125 | 16 | 140 M⁻¹ s⁻¹ | < 0.03 | 8 | 31 | 6.6
6 | O=C1N2C[C@@H](CC[C@H]2Cn2cc(-c3ccccc3)nn2)N1OS(=O)(=O)[O-].[Na+] | 4700 | 4 | 16 | 930 | 0.25 | 64 | 6900 | 8 | 64 | 200 | 0.25 | 128 | 110 M⁻¹ s⁻¹ | < 0.03 | 8 | 21 | 140
7 | COCc1cn(C[C@@H]2CC[C@@H]3CN2C(=O)N3OS(=O)(=O)[O-])nn1.[Na+] | 830 | 2 | 16 | 18 | 0.5 | 512 | 120 | 8 | 256 | 15 | 0.125 | 128 | inactive | < 0.03 | 16 | – | –
8 | CC(C)(C)OC(=O)NCCC(=O)Nc1ccc(-c2cn(C[C@@H]3CC[C@@H]4CN3C(=O)N4OS(=O)(=O)[O-])nn2)cc1.[Na+] | 3700 | 2 | 256 | 1100 | 0.5 | 512 | 2400 | 8 | 768 | 180 | 0.125 | 128 | 150 M⁻¹ s⁻¹ | < 0.03 | 16 | – | –
9 | CC(C)(C)OC(=O)N1CCC(c2cn(C[C@@H]3CC[C@@H]4CN3C(=O)N4OS(=O)(=O)[O-])nn2)CC1.[Na+] | 1700 | 2 | 256 | 830 | 0.25 | 2050 | 230 | 8 | 4100 | 29 | 0.125 | 128 | 210 M⁻¹ s⁻¹ | < 0.03 | 16 | – | –
10 | O=C(O)C(F)(F)F.O=C1N2C[C@@H](CC[C@H]2Cn2cc(C3CCNCC3)nn2)N1OS(=O)(=O)O | 3600 | 2 | 4 | 340 | 0.25 | 32 | 350 | 4 | 64 | 26 | 0.125 | 128 | inactive | < 0.03 | 8 | – | –
